Assay [1] has as its target T1, Amine oxidase [flavin-containing] A (Homo sapiens, UniProt P21397).
T1 sequence (P21397 whole entry): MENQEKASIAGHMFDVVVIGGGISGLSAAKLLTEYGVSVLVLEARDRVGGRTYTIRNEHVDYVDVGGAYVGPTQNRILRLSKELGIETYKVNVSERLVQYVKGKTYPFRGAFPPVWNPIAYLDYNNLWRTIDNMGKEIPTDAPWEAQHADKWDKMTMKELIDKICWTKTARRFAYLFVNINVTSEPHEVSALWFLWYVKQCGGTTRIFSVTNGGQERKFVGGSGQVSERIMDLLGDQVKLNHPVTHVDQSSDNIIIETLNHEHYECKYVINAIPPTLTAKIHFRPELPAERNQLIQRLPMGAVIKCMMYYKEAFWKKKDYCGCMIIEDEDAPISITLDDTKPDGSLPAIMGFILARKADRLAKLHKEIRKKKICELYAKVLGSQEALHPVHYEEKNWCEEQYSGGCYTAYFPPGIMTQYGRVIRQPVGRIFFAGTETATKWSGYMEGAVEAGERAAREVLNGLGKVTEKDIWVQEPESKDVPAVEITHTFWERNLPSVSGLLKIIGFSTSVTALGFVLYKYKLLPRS
The assay is described as follows: Inhibition of recombinant human MAO-A expressed in baculovirus infected BTI insect cells using kynuramine as substrate after 30 mins by fluorescence assay.

The target of assay [2] is Acetylcholinesterase (Electrophorus electricus, UniProt O42275). The assay is described as follows: Inhibition of electric eel AChE using acetylthiocholine chloride as substrate after 15 mins by Ellman's method. Background: Ellman's reagent forms a yellow product with free thiols.
Sequence of Acetylcholinesterase (Electrophorus electricus, UniProt O42275) (O42275 whole entry): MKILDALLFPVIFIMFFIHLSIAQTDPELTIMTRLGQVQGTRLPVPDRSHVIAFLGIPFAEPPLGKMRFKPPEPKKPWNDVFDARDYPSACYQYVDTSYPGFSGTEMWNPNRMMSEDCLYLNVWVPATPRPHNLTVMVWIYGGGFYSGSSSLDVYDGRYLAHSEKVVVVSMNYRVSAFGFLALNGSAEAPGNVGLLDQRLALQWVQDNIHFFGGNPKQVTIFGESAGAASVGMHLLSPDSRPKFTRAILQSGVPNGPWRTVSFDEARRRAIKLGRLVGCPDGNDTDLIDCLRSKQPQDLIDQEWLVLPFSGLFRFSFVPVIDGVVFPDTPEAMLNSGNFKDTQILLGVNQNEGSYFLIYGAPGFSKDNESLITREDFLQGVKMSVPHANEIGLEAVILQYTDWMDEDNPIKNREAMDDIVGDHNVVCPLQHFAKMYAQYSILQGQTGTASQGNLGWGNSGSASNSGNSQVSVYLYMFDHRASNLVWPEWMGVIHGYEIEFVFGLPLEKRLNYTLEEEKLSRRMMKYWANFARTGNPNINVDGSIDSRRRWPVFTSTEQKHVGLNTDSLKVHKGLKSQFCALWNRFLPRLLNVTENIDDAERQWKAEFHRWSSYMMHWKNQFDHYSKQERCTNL
The target of another assay is Cholinesterase (Equus caballus, UniProt P81908). The assay is described as follows: Inhibition of equine serum BuChE using butyrylthiocholine chloride as substrate after 15 mins by Ellman's method. The method in brief: (§1)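 Ellman assay. Equine serum or rat serum BuChE pre-incubated with test compound at various concentrations (DMSO <1%) in 0.1 M phosphate buffer pH 8.0 for 15 min at 37°C. DTNB (0.2%) added, absorbance read at 412 nm. Inhibition % = (1−Ai/Ac)×100. IC50 is the mean of three independent experiments, each run in triplicate.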
Sequence of Cholinesterase (P81908 whole entry): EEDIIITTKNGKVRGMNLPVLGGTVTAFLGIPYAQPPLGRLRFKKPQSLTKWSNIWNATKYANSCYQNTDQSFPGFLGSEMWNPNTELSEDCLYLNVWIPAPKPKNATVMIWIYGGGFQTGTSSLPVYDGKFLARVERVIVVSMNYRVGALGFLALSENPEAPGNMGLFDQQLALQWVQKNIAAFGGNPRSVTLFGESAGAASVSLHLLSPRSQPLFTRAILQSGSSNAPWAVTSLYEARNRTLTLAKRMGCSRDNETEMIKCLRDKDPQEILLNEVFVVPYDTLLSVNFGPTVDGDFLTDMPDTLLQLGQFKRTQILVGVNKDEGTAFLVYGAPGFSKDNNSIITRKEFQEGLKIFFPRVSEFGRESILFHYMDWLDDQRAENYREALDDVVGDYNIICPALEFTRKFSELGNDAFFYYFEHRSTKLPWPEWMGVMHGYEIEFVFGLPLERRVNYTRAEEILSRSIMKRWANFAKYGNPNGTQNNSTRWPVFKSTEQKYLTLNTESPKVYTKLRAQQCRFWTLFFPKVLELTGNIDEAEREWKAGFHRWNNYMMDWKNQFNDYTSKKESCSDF

Assay [3] can be described thus: Inhibition of rat serum BuChE using butyrylthiocholine chloride as substrate after 15 mins by Ellman's method. Put shortly:
as §1

The species named for another assay is Rattus norvegicus. The assay is described as follows: Selectivity index, ratio of IC50 for rat serum BuChE to IC50 for 5% rat cortex homogenate AChE.
For assay [4], the target named is T2, Acetylcholinesterase (Rattus norvegicus, UniProt P37136).
T2 sequence (P37136 whole entry): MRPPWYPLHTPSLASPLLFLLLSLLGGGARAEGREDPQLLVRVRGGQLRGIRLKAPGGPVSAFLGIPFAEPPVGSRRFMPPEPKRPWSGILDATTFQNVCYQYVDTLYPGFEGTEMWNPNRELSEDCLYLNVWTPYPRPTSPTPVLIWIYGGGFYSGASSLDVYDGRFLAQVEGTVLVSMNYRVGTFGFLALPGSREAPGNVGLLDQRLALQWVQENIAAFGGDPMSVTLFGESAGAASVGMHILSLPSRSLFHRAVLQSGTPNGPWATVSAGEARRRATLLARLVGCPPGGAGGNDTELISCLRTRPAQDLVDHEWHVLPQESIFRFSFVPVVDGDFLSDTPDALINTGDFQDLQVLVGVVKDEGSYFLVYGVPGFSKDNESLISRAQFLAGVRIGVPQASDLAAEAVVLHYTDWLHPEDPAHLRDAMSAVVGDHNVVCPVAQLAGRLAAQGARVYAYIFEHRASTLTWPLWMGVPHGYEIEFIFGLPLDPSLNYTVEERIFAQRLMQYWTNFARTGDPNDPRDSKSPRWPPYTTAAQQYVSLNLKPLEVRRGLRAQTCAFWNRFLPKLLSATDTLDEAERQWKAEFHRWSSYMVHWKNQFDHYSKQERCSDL

For the next assay, the species on record is Homo sapiens. Description: Selectivity index, ratio of IC50 for recombinant human MAO-B to IC50 for recombinant human MAO-A.
Assay [5] addresses T3, Amine oxidase [flavin-containing] B (Homo sapiens, UniProt P27338).
T3 sequence (P27338 whole entry): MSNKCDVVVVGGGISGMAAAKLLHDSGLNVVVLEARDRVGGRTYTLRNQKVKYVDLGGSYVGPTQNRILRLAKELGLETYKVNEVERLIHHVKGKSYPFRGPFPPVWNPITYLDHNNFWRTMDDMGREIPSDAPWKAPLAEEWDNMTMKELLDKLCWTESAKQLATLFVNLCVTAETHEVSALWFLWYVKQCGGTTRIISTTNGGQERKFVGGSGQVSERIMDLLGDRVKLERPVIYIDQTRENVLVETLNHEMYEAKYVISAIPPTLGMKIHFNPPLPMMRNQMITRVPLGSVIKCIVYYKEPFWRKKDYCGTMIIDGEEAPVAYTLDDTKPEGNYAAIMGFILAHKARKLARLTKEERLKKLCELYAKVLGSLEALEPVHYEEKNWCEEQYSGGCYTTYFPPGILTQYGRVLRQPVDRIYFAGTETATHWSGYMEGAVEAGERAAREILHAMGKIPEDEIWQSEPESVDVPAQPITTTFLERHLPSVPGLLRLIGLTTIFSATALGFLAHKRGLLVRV
Description: biochemical. The class given is cell-based.

The nature of assay [6]: Selectivity index, ratio of IC50 for equine serum BuChE to IC50 for electric eel AChE.

A word on the IC50: it is the concentration at which inhibition is half-maximal.

As for `CC(C)N1CCN(CCCCCOc2ccc3c(c2)NC(=O)CC3)CC1`, the half-inhibitory concentration (IC50) in [1] amounted to 8.2 µM; on Acetylcholinesterase [2] it was 0.9 µM; against Cholinesterase it was 3.2 µM; in [3] it was 2.7 µM; against Acetylcholinesterase [4], 3.2 µM; in [5], 8.1 µM. The Ratio IC50 in the assay filed under Rattus norvegicus was found to be 0.9; in the assay filed under Homo sapiens, 1; in assay [6] it was 3.5.

In the case of `O=C1CCc2ccc(OCCCCCCN3CCN(Cc4ccccc4)CC3)cc2N1`, the IC50 in [1] amounted to 5.7 µM; against Acetylcholinesterase [2], 12.9 µM; on Cholinesterase, 6.6 µM; in assay [3] it was 24 µM; against Acetylcholinesterase [4] it was 17.9 µM; in [5] it was 4.3 µM. Further, the Ratio IC50 in the assay filed under Rattus norvegicus worked out at 1.3; in the assay listed under Homo sapiens it was 0.7; in assay [6], 0.5.

In the case of `CC(C)N1CCN(CCCCOc2ccc3c(c2)NC(=O)CC3)CC1`, the half-maximal inhibitory concentration (IC50) in assay [1] was 14.3 µM; against Acetylcholinesterase [2], 1 µM; on Cholinesterase, 4.5 µM; in assay [3], 3.7 µM; on Acetylcholinesterase [4], 3.6 µM; in assay [5] it was 7.6 µM. Moreover, the Ratio IC50 in the assay listed under Rattus norvegicus turned out to be 1; in the assay filed under Homo sapiens, 0.5; in assay [6], 4.4.

As to `O=C1CCc2ccc(OCCCCN3CCN(c4ccccn4)CC3)cc2N1`, the half-maximal inhibitory concentration (IC50) was determined as 6.9 µM in [1]; 13.8 µM against Acetylcholinesterase [2]; 8.4 µM at Cholinesterase; 40 µM in [3]; 21 µM against Acetylcholinesterase [4]; 10.1 µM in assay [5]. Besides, the Ratio IC50 in the assay filed under Rattus norvegicus turned out to be 1.9; in the assay filed under Homo sapiens it was 1.5; in assay [6], 0.6.

For the compound `C#CCN(CCCCCOc1ccc2c(c1)NC(=O)CC2)Cc1ccccc1`, the IC50 in [1] worked out at 8.9 µM; against Acetylcholinesterase [2] it was 19.4 µM; against Cholinesterase it was 7 µM; in assay [3], 29.6 µM; on Acetylcholinesterase [4], 14.3 µM; in [5], 8.3 µM. The Ratio IC50 in the assay filed under Rattus norvegicus is 2.1; in the assay filed under Homo sapiens it was 0.9; in [6] it was 0.4.

For `O=C1CCc2ccc(OCCCCCCN3CCc4ccccc4C3)cc2N1`, the 50% inhibitory concentration (IC50) is 3.4 µM in assay [1]; 8.2 µM against Acetylcholinesterase [2]; 1.2 µM at Cholinesterase; 11.7 µM in assay [3]; 10.8 µM against Acetylcholinesterase [4]; 4.4 µM in assay [5]. Besides, the Ratio IC50 in the assay listed under Rattus norvegicus was determined as 1.1; in the assay filed under Homo sapiens, 1.3; in assay [6], 0.1.

`C#CCN(CCCCCCOc1ccc2c(c1)NC(=O)CC2)Cc1ccccc1`: the half-maximal inhibitory concentration (IC50) in assay [1] is 1 µM; on Acetylcholinesterase [2] it was 13.7 µM; at Cholinesterase, 2.4 µM; in assay [3], 24.5 µM; at Acetylcholinesterase [4], 13 µM; in assay [5] it was 3.8 µM. In addition, the Ratio IC50 in the assay listed under Rattus norvegicus was found to be 1.9; in the assay listed under Homo sapiens, 3.8; in [6] it was 0.2.

On to `O=C1CCc2ccc(OCCCCCCN3CCCC3)cc2N1`, for which the half-inhibitory concentration (IC50) in assay [1] stood at 1.3 µM; on Acetylcholinesterase [2] it was 2.6 µM; at Cholinesterase, 0.87 µM; in assay [3] it was 8.5 µM; against Acetylcholinesterase [4] it was 3.4 µM; in [5], 3.5 µM. Further, the results for the Ratio IC50 (in the assay filed under Rattus norvegicus; in the assay listed under Homo sapiens; in assay [6]) were 2.5, 2.8 and 0.33, respectively.

Regarding `O=C1CCc2ccc(OCCCCCN3CCCCC3)cc2N1`, the half-maximal inhibitory concentration (IC50) was determined as 8.4 µM in [1]; 12.8 µM at Acetylcholinesterase [2]; 32.8 µM against Cholinesterase; 31.4 µM in assay [3]; 8.4 µM on Acetylcholinesterase [4]; 17 µM in [5]. For the same compound, the Ratio IC50 was determined as 3.8 in the assay listed under Rattus norvegicus, 2 in the assay filed under Homo sapiens and 2.6 in assay [6].

In the case of `O=C1CCc2ccc(OCCCN3CCc4ccccc4C3)cc2N1`, the IC50 worked out at 8.6 µM in assay [1]; 13.3 µM against Acetylcholinesterase [2]; 5.5 µM at Cholinesterase; 12.6 µM in assay [3]; 15.5 µM on Acetylcholinesterase [4]; 18.8 µM in assay [5]. In addition, the Ratio IC50 came out at 0.8 in the assay filed under Rattus norvegicus, 2.2 in the assay filed under Homo sapiens and 0.4 in assay [6].

These data come from ChEMBL document CHEMBL4033676, “Design, synthesis and biological evaluation of 3,4-dihydro-2(1H)-quinoline-O-alkylamine derivatives as new multipotent cholinesterase/monoamine oxidase inhibitors for the treatment of Alzheimer's disease” (Bioorg Med Chem, 2017).
